Assay results from ChEMBL document CHEMBL1799968, “Dimethyl-diphenyl-propanamide derivatives as nonsteroidal dissociated glucocorticoid receptor agonists” (J Med Chem, 2010).

Columns and labels:
[1] = target: T1, Glucocorticoid receptor (Homo sapiens, UniProt P04150); assay: Transactivation activity of glucocorticoid receptor ligand binding domain expressed in human NP-1 Hela cells co-expressing GAL4 DNA binding domain by luciferase reporter gene assay; assay type: cell-based
T1 sequence (P04150 whole entry): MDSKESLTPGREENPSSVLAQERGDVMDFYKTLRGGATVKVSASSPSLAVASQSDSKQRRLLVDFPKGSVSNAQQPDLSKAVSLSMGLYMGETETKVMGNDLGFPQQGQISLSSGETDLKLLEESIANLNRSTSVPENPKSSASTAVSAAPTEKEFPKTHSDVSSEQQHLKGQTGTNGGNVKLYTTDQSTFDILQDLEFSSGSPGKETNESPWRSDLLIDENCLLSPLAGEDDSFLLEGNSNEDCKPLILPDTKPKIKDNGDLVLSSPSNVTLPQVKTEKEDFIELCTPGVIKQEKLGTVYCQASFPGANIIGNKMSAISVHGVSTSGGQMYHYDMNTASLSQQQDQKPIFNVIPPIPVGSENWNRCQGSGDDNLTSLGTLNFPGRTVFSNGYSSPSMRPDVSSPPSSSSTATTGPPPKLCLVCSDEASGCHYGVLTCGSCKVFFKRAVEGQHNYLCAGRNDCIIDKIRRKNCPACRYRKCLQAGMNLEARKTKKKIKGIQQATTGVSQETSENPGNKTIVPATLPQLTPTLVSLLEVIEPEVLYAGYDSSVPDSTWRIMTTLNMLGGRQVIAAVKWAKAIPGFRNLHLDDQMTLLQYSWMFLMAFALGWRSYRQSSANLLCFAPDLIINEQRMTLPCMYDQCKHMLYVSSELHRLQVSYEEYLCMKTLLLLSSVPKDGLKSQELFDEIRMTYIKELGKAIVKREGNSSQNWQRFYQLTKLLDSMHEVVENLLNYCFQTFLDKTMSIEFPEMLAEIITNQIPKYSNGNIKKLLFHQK

[2] = target: T2, Glucocorticoid receptor (Homo sapiens) (UniProt P04150); assay: Transrepression activity of glucocorticoid receptor in human A549 cells expressing AP-1 assessed as inhibition of PMA-induced AP-1 activity by luciferase reporter gene assay relative to Dexamethasone; assay type: cell-based
T2 sequence (whole entry): T1 sequence (P04150 whole entry)
Method in brief: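 Human A549 lung epithelial cells stably transfected with a 5×AP-1 response element luciferase reporter. AP-1 was induced with PMA (15 ng/mL), and inhibition was read as decreased luciferase.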

[3] = target: T2, Glucocorticoid receptor (Homo sapiens); assay: Transrepression activity of glucocorticoid receptor in human A549 cells assessed as inhibition of IL1beta-stimulated NFkappaB-dependent E-selectin transcription by luciferase reporter gene assay relative to Dexamethasone; assay type: cell-based
[4] = target: T1, Glucocorticoid receptor; assay: Transactivation activity at glucocorticoid receptor in human 13D3/Huh7 cells assessed as induction of tyrosine aminotransferase activity after 24 hrs; assay type: cell-based, Huh-7
[5] = target: T1, Glucocorticoid receptor; assay: Displacement of GS-red from GRapha by fluorescence polarization assay
[6] = target: T2, Glucocorticoid receptor (Homo sapiens); assay: Transactivation activity of glucocorticoid receptor ligand binding domain expressed in human NP-1 Hela cells co-expressing GAL4 DNA binding domain by luciferase reporter gene assay relative to Dexamethasone; assay type: cell-based
Method in brief: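 HeLa NP-1 cells stably carrying a GAL4 DBD–human GR LBD chimera with a GAL4 luciferase reporter. Agonist activity was read as increased luciferase activity.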

[7] = target: T2, Glucocorticoid receptor (Homo sapiens); assay: Transactivation activity at glucocorticoid receptor in human 13D3/Huh7 cells assessed as induction of tyrosine aminotransferase activity after 24 hrs relative to Dexamethasone; assay type: cell-based; conditions: Huh-7
Method in brief: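 Human 13D3/Huh7 hepatoma cells, 20 K/well, were incubated overnight at 37 °C/5% CO2. They were then treated overnight with compounds in assay medium containing 20 μM forskolin. The reaction was stopped with KOH and A340 read. Results are % activation, with EC50 derived.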

[8] = target: T1, Glucocorticoid receptor; assay: Transrepression activity of glucocorticoid receptor in human A549 cells assessed as inhibition of IL1beta-stimulated NFkappaB-dependent E-selectin transcription by luciferase reporter gene assay; assay type: cell-based
[9] = target: T1, Glucocorticoid receptor; assay: Transrepression activity of glucocorticoid receptor in human A549 cells expressing AP-1 assessed as inhibition of PMA-induced AP-1 activity by luciferase reporter gene assay; assay type: cell-based
[10] = target: T3, Androgen receptor (Homo sapiens, UniProt P10275); assay: Binding affinity to androgen receptor by fluorescence polarization assay
T3 sequence (P10275 whole entry): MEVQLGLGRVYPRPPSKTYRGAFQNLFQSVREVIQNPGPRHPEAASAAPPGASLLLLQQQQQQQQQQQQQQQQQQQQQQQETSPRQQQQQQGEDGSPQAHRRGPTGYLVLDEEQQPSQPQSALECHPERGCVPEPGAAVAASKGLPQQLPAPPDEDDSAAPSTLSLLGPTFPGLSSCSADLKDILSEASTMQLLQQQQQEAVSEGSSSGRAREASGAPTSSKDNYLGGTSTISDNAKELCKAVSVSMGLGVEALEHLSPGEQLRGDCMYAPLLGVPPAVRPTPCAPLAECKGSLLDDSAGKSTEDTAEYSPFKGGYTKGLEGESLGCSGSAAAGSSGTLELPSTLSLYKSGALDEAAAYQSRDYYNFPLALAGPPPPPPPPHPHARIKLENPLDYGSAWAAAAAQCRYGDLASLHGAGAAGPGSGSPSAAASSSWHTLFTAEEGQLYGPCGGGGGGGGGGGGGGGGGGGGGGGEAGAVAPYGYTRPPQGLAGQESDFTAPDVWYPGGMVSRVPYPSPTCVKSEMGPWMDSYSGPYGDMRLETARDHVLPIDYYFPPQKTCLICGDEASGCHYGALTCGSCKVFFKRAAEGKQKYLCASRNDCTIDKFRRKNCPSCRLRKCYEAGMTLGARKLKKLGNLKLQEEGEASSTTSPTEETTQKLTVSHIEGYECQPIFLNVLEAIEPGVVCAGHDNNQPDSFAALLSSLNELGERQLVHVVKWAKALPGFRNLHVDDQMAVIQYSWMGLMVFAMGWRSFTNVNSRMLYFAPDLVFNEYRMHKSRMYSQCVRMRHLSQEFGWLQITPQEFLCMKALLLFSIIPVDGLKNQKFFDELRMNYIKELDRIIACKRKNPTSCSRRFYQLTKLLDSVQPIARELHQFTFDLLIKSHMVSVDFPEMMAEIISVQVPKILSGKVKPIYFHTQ
Method in brief: (§1)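 Fluorescence polarization competition of test compound against a fluorescently labelled ligand for binding to full-length receptor or its ligand-binding domain.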

[11] = target: T4, Progesterone receptor (Homo sapiens, UniProt P06401); assay: Binding affinity to progesterone receptor by fluorescence polarization assay; method in brief: as §1
T4 sequence (P06401 whole entry): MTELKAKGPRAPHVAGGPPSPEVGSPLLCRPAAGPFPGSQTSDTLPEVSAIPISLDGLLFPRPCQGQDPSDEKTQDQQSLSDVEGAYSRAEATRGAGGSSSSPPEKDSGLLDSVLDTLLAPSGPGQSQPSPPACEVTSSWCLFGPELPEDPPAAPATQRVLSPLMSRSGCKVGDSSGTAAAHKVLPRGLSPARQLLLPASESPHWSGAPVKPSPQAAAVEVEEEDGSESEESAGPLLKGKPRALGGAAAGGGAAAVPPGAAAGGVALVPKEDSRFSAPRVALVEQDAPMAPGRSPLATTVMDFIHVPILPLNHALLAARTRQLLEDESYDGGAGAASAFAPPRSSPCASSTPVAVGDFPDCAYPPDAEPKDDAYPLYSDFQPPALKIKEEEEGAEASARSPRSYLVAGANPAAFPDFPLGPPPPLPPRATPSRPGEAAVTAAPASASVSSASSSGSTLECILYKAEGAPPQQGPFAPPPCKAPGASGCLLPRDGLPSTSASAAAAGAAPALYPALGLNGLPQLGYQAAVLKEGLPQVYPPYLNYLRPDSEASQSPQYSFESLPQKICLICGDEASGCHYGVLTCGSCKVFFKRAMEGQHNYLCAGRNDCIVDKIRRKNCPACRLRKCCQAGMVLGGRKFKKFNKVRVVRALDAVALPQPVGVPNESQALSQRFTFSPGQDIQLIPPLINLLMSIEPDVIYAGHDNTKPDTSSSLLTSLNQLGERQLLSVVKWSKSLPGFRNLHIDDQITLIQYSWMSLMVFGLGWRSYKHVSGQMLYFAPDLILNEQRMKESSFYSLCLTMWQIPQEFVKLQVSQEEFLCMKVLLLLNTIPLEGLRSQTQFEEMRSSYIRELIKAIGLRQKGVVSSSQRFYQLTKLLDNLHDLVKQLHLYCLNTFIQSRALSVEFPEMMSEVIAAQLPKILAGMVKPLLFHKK

| EC50 [1] | Efficacy [2] | Efficacy [3] | EC50 [4] | Ki [5] | Efficacy [6] | Efficacy [7] | EC50 [8] | EC50 [9] | Ki [10] | Ki [11] | Structure (SMILES) |
| --- | --- | --- | --- | --- | --- | --- | --- | --- | --- | --- | --- |
| 0.216 µM | 77% | 63% | 0.197 µM | 0.0006 µM | 39% | 41% | 0.0377 µM | 0.0511 µM |  |  | CC(C)(C(=O)Nc1nccs1)C(c1ccccc1)c1ccc(O)c(F)c1 (racemic) |
|  |  |  |  |  |  |  |  |  | > 4 µM | 0.14 µM | Cc1cc([C@H](c2ccccc2)C(C)(C)C(=O)Nc2nncs2)ccc1O |
| > 10 µM |  | 16% | 2.33 µM | 0.0073 µM |  |  | > 5 µM | > 10 µM |  |  | CC(=O)c1cc([C@H](c2ccccc2)C(C)(C)C(=O)Nc2nccs2)ccc1O |
| 0.863 µM | 63% | 50% | 2.58 µM | 0.0025 µM | 14% | 20% | 0.125 µM | 0.0614 µM |  |  | CC(C)(C(=O)Nc1nccs1)C(c1ccccc1)c1ccc(O)cc1 (racemic) |
| > 10 µM |  |  | > 10 µM |  |  |  |  | > 10 µM |  |  | CC(C)(C(=O)Nc1nccs1)[C@H](c1ccccc1)c1ccc(O)cc1 |
| > 10 µM |  |  |  | 0.006 µM |  |  | > 5 µM | > 5 µM |  |  | CC(C)(C(=O)Nc1nncs1)C1c2ccccc2Oc2ccccc21 |
| > 10 µM |  |  |  | 0.0587 µM |  |  | > 5 µM | > 5 µM |  |  | CC(C)(C(=O)Nc1nncs1)[C@@H]1c2ccccc2Oc2cc(O)ccc21 |
| > 10 µM | 16% | 12% | > 5 µM | 0.0046 µM |  |  | > 5 µM | > 10 µM |  |  | CC(C)(C(=O)Nc1nccs1)[C@H](c1ccccc1)c1ccc(O)c(F)c1 |
| 0.0672 µM | 87% | 75% | 0.0465 µM | 0.0004 µM | 54% | 57% | 0.0062 µM | 0.0127 µM |  |  | CC(C)(C(=O)Nc1nncs1)[C@@H](c1ccccc1)c1ccc(O)c(Br)c1 |
| > 10 µM | 74% | 48% | > 5 µM | 0.0009 µM |  | 16% | 0.206 µM | 0.506 µM | > 3 µM | 0.144 µM | CC(C)(C(=O)Nc1nccs1)[C@@H](c1ccccc1)c1ccc(O)c(C#N)c1 |
